≈ marks a conversion by molar mass, not a printed value.
How the values were obtained:
KB = assay: Cytotoxicity against human KB cells by MTT assay; format: functional, cell-based
Method in brief: (§1)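 MTT colorimetric assay of cell viability. IC50 is expressed in μg/mL as the mean of 3 determinations.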

[1] = Cytotoxicity against human KBVIN cells by MTT assay; format: functional, cell-based; method in brief: as §1
A549 = assay: Cytotoxicity against human A549 cells by MTT assay; format: functional, cell-based; method in brief: as §1
DU-145 = assay: Cytotoxicity against human DU145 cells by MTT assay; format: functional, cell-based; method in brief: as §1
[2] = Antiinflammatory activity in human neutrophils assessed as inhibition of fMLP/CB-induced superoxide anion generation at 10 ug/mL after 15 mins by cytochrome c reduction assay; format: functional; details: Neutrophil, 0.25 h
Method in brief: (§2)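 Human neutrophils stimulated with fMLP/CB; superoxide anion generation and elastase release were measured. IC50 is the concentration giving 50% inhibition. Where 50% inhibition was not reached at any tested dose, % inhibition at 10 μg/mL is reported. Mean ± S.E.M., n = 3-5.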

[3] = Antiinflammatory activity in human neutrophils assessed as inhibition of fMLP/CB-induced elastase release using MeO-Suc-Ala-Ala-Pro-Val-MC as substrate at 10 ug/mL by spectrophotometry; format: functional; details: Neutrophil; method in brief: as §2
[4] = Antiinflammatory activity in human neutrophils assessed as inhibition of fMLP/CB-induced superoxide anion generation after 15 mins by cytochrome c reduction assay; format: functional, cell-based; details: Neutrophil, 0.25 h; method in brief: as §2
Neutrophil = assay: Ratio of PMSF IC50 to compound IC50 for antiinflammatory activity in human neutrophils assessed as inhibition of fMLP/CB-induced elastase release; format: functional
[5] = Antiinflammatory activity in human neutrophils assessed as inhibition of fMLP/CB-induced elastase release using MeO-Suc-Ala-Ala-Pro-Val-MC as substrate by spectrophotometry; format: functional, cell-based; details: Neutrophil; method in brief: as §2
[6] = Antiinflammatory activity in human neutrophils assessed as inhibition of induced superoxide anion generation at 10 ug/mL after 15 mins by cytochrome c reduction assay in the absence of fMLP/CB; format: functional; details: Neutrophil, 0.25 h
[7] = Antiinflammatory activity in human neutrophils assessed as inhibition of elastase release using MeO-Suc-Ala-Ala-Pro-Val-MC as substrate at 10 ug/mL by spectrophotometry in the absence of fMLP/CB; format: functional; details: Neutrophil
[8] = Antiinflammatory activity in human neutrophils pretreated with cytochalasin B assessed as inhibition of fMLP/CB-induced superoxide anion generation after 15 mins by cytochrome c reduction assay; format: functional, cell-based; details: Neutrophil; method in brief: as §2

IC50 [4] [µg/mL] | IC50 [5] [µg/mL] | IC50 [8] [µg/mL] | SMILES | IC50 (KB) [µg/mL] | IC50 [1] [µg/mL] | IC50 (A549) [µg/mL] | IC50 (DU-145) [µg/mL] | inhibition at 10 µg/mL [2] [%] | inhibition at 10 µg/mL [3] [%] | Ratio IC50 (Neutrophil) | inhibition at 10 µg/mL [6] [%] | inhibition at 10 µg/mL [7] [%]
 |  |  | CC1(C)Oc2cc(O)c3c(=O)c4ccc(O)cc4oc3c2C(O)C1O (configuration not stated) | > 10 | 0.8 (≈ 2.32 µM) | 9.9 (≈ 28.8 µM) | 6.7 (≈ 19.5 µM) | 8.63 | 6.37 |  |  | 
3.97 (≈ 12.8 µM) |  |  | CC1(C)C=Cc2c(cc(O)c3c(=O)c4ccc(O)cc4oc23)O1 | 4.8 (≈ 15.5 µM) | 0.9 (≈ 2.9 µM) | 5.8 (≈ 18.7 µM) | 5.1 (≈ 16.4 µM) |  | 18.4 |  |  | 
2.49 (≈ 7.23 µM) |  |  | CC1(C)Oc2cc3oc4cc(O)ccc4c(=O)c3c(O)c2C(O)C1O (configuration not stated) | 6.3 (≈ 18.3 µM) | 6.8 (≈ 19.7 µM) | 5.9 (≈ 17.1 µM) | 5.4 (≈ 15.7 µM) |  | 35.3 |  |  | 
 |  |  | CC(C)=CCOc1ccc2c(=O)c3c(O)c(CC=C(C)C)c(OCC=C(C)C)cc3oc2c1 |  | 7.5 (≈ 16.7 µM) | 7.9 (≈ 17.6 µM) | 4.3 (≈ 9.59 µM) | 10.1 | 7.56 |  |  | 
 |  |  | COc1ccc2c(=O)c3c(O)cc(OC)cc3oc2c1 |  | > 10 | > 10 | > 10 | 31.3 | 26.5 |  |  | 
4.3 (≈ 10.4 µM) | 5.75 (≈ 13.9 µM) |  | CC(C)=CCCC1(C)Oc2cc3oc4cc(O)ccc4c(=O)c3c(O)c2C(O)C1O (configuration not stated) | > 10 | > 10 | > 10 | > 10 |  |  | 15 |  | 
 |  |  | CC(C)=CCOc1ccc2c(=O)c3c(OCC=C(C)C)cc(OCC=C(C)C)cc3oc2c1 |  | > 10 | > 10 | 6.3 (≈ 14 µM) | 64.3 | 54.9 |  |  | 
 |  |  | CC(C)=CCc1c(O)cc2oc3c(CC=C(C)C)c(O)ccc3c(=O)c2c1O |  | 4.4 (≈ 11.6 µM) | 5 (≈ 13.1 µM) | 2.8 (≈ 7.36 µM) | 31.6 | 67.2 |  |  | 
 |  |  | COc1ccc2c(=O)c3c(O)cc(O)cc3oc2c1 |  | > 10 | > 10 | > 10 | 45.2 | 23.6 |  |  | 
 |  |  | CC(C)=CCc1c(O)c(CC=C(C)C)c2oc3cc(O)ccc3c(=O)c2c1O |  | 6.7 (≈ 17.6 µM) | 6.4 (≈ 16.8 µM) | 3.9 (≈ 10.3 µM) |  |  |  | 101 | 102
 |  |  | CC(C)=CCc1c(O)cc2oc3cc(O)ccc3c(=O)c2c1O |  | 5.4 (≈ 17.3 µM) | 6.2 (≈ 19.9 µM) | 3.8 (≈ 12.2 µM) | 45.2 | 56.3 |  |  | 
0.46 (≈ 1.48 µM) | 0.64 (≈ 2.06 µM) |  | CC1(C)C=Cc2c(cc3oc4cc(O)ccc4c(=O)c3c2O)O1 | 4.6 (≈ 14.8 µM) | 5.5 (≈ 17.7 µM) | 5.8 (≈ 18.7 µM) | 4.4 (≈ 14.2 µM) |  |  | 15 |  | 
 |  |  | CC(C)=CCC[C@]1(C)C=Cc2c(O)c3c(c(CC=C(C)C)c2O1)O[C@]12C(=C[C@@H]4C[C@H]1C(C)(C)O[C@@]2(C/C=C(/C)C(=O)O)C4=O)C3=O [GAMBOGIC ACID] | 0.3 (≈ 0.477 µM) | 0.4 (≈ 0.636 µM) | 0.5 (≈ 0.795 µM) | 0.3 (≈ 0.477 µM) |  |  |  |  | 
 | 0.49 (≈ 1.29 µM) | 35.6 (≈ 94.1 µM) | CC(C)=CCCC1(C)C=Cc2c(cc(O)c3c(=O)c4ccc(O)cc4oc23)O1 (configuration not stated) | 5.3 (≈ 14 µM) | 5.7 (≈ 15.1 µM) | 5.1 (≈ 13.5 µM) | 5.2 (≈ 13.7 µM) |  |  | 200 |  | 
5.84 (≈ 23.9 µM) |  |  | O=c1c2ccc(O)cc2oc2cc(O)cc(O)c12 |  | > 10 | > 10 | > 10 |  | 16 |  |  | 
 |  |  | CC(=O)O[C@H]1C(=O)[C@@]2(C)[C@H]([C@H](OC(=O)c3ccccc3)[C@]3(O)C[C@H](OC(=O)[C@H](O)[C@@H](NC(=O)c4ccccc4)c4ccccc4)C(C)=C1C3(C)C)[C@]1(OC(C)=O)CO[C@@H]1C[C@@H]2O [PACLITAXEL] | 0.0016 (≈ 0.00187 µM) | 0.0011 (≈ 0.00129 µM) |  | 0.0024 (≈ 0.00281 µM) |  |  |  |  | 
2.56 (≈ 6.21 µM) | 8.46 (≈ 20.5 µM) |  | CC(C)=CCCC1(C)Oc2cc(O)c3c(=O)c4ccc(O)cc4oc3c2C(O)C1O (configuration not stated) | > 10 | > 10 | > 10 | > 10 |  |  | 15 |  | 
20.2 (≈ 64.7 µM) |  |  | CC(C)=CCOc1cc(O)c2c(=O)c3ccc(O)cc3oc2c1 |  | 5.3 (≈ 17 µM) | 6.9 (≈ 22.1 µM) | 3.7 (≈ 11.8 µM) |  | 4.21 |  |  | 
 |  |  | CC(C)=CCOc1ccc2c(=O)c3c(O)cc(OCC=C(C)C)cc3oc2c1 |  | > 10 | 9.3 (≈ 24.4 µM) | > 10 | 5.32 | 13.3 |  |  | 
5.43 (≈ 14.3 µM) | 8.75 (≈ 23.1 µM) |  | CC(C)=CCCC1(C)C=Cc2c(cc3oc4cc(O)ccc4c(=O)c3c2O)O1 (configuration not stated) | 6.2 (≈ 16.4 µM) | 6 (≈ 15.9 µM) | 6.6 (≈ 17.4 µM) | 6.2 (≈ 16.4 µM) |  |  | 15 |  | 

SMILES | IC50 [4] [µg/mL] | IC50 [5] [µg/mL] | IC50 [8] [µg/mL] | IC50 (KB) [µg/mL] | IC50 [1] [µg/mL] | IC50 (A549) [µg/mL] | IC50 (DU-145) [µg/mL] | inhibition at 10 µg/mL [2] [%] | inhibition at 10 µg/mL [3] [%] | Ratio IC50 (Neutrophil) | inhibition at 10 µg/mL [6] [%] | inhibition at 10 µg/mL [7] [%]
O=S(=O)(F)Cc1ccccc1 [PHENYLMETHYLSULFONYLFLUORIDE] |  | 131 (≈ 752 µM) |  |  |  |  |  |  |  |  |  | 
c1ccc2c(c1)[I+]c1ccccc1-2 [DIPHENYLENEIODONIUM] | 0.7 |  |  |  |  |  |  |  |  |  |  | 

— ChEMBL document CHEMBL2029342, “Design and synthesis of gambogic acid analogs as potent cytotoxic and anti-inflammatory agents” (Bioorg Med Chem Lett, 2012)
